Experimental data as given in ChEMBL document CHEMBL1137240, “Conjugation of adenosine and hexa-(D-arginine) leads to a nanomolar bisubstrate-analog inhibitor of basophilic protein kinases” (J Med Chem, 2006).

Tests used:
[1] = target: Casein kinase II (Homo sapiens) (UniProt P67870+P68400+P19784); assay: Percent residual activity, relative to control, of CK2 at 1 uM concentration of inhibitor in presence of 5 uM ATP; format: protein-complex assay
Procedure, shortened: (§1)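 It is expressed as percent of activity in control incubations without inhibitor, as the mean of duplicate determinations. The protocol follows earlier published panel methods.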

[2] = target: Serine/threonine-protein kinase Sgk1 (Homo sapiens) (UniProt O00141); assay: Percent residual activity, relative to control, of SGK at 1 uM concentration of inhibitor in presence of 20 uM ATP; procedure, shortened: as §1
[3] = target: Mitogen-activated protein kinase 12 (Homo sapiens) (UniProt P53778); assay: Percent residual activity, relative to control, of SAPK3/p38 gamma at 1 uM concentration of inhibitor in presence of 5 uM ATP; procedure, shortened: as §1
[4] = target: MAP kinase-activated protein kinase 5 (Homo sapiens) (UniProt Q8IW41); assay: Percent residual activity, relative to control, of PRAK at 1uM concentration of inhibitor in presence of 20uM ATP; procedure, shortened: as §1
MAP kinase-activated protein kinase 5 (Homo sapiens), sequence (Q8IW41 whole entry): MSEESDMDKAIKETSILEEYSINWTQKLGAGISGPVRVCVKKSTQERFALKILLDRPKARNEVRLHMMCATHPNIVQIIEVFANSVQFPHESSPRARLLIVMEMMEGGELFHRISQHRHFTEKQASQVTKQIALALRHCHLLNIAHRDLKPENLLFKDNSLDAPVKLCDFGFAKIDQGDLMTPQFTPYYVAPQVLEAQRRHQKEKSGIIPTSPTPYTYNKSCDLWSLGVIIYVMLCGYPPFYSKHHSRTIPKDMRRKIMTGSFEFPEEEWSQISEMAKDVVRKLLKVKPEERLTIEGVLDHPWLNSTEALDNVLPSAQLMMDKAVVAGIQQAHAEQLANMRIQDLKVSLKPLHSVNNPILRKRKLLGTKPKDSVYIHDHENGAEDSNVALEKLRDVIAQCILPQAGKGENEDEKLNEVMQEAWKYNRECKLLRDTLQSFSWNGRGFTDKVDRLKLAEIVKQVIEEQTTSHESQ

[5] = target: RAC-alpha serine/threonine-protein kinase (Homo sapiens) (UniProt P31749); assay: Percent residual activity, relative to control, of PKB alpha (no ph) at 1 uM concentration of inhibitor in presence of 5 uM ATP; procedure, shortened: as §1
RAC-alpha serine/threonine-protein kinase (Homo sapiens), sequence (P31749 whole entry): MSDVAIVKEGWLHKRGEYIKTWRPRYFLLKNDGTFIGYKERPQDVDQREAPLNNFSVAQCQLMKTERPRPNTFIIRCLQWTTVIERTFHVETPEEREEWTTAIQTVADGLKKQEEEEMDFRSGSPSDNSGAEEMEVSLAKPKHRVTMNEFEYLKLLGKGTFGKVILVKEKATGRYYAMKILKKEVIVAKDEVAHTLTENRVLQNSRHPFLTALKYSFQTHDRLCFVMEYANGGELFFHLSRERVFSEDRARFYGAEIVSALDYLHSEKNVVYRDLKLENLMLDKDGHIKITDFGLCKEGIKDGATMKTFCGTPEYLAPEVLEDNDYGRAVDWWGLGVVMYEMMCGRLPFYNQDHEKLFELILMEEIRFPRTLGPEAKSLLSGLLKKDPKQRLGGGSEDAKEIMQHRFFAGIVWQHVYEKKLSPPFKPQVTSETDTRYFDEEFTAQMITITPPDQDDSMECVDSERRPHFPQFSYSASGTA

[6] = target: Serine/threonine-protein kinase D1 (Homo sapiens) (UniProt Q15139); assay: Percent residual activity, relative to control, of PKD1 at 1 uM concentration of inhibitor in presence of 50 uM ATP; procedure, shortened: as §1
[7] = target: MAP kinase-interacting serine/threonine-protein kinase 1 (Homo sapiens) (UniProt Q9BUB5); assay: Percent residual activity, relative to control, of MNK1 at 1 uM concentration of inhibitor in presence of 50 uM ATP; procedure, shortened: as §1
MAP kinase-interacting serine/threonine-protein kinase 1 (Homo sapiens), sequence (Q9BUB5 whole entry, looked up): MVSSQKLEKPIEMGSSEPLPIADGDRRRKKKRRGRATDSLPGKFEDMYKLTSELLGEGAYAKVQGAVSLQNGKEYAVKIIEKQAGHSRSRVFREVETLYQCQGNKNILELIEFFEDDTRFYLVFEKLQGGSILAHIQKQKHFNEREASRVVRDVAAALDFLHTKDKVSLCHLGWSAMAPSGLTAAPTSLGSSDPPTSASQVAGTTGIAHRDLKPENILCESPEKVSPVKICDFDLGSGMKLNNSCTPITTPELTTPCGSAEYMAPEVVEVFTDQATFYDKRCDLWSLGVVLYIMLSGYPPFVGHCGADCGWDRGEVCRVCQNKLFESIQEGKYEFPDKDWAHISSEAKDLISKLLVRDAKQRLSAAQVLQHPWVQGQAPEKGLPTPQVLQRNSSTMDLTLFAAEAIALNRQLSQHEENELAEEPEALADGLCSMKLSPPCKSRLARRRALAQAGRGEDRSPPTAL

Homo sapiens = species on record: Homo sapiens; assay: Percent residual activity, relative to control, of CAMK-1 at 1 uM concentration of inhibitor in presence of 50 uM ATP; procedure, shortened: as §1
[8] = target: Proto-oncogene tyrosine-protein kinase Src (Homo sapiens) (UniProt P12931); assay: Percent residual activity, relative to control, of Src at 1 uM concentration of inhibitor in presence of 50 uM ATP
Proto-oncogene tyrosine-protein kinase Src (Homo sapiens), sequence (P12931 2-536 limits assumed): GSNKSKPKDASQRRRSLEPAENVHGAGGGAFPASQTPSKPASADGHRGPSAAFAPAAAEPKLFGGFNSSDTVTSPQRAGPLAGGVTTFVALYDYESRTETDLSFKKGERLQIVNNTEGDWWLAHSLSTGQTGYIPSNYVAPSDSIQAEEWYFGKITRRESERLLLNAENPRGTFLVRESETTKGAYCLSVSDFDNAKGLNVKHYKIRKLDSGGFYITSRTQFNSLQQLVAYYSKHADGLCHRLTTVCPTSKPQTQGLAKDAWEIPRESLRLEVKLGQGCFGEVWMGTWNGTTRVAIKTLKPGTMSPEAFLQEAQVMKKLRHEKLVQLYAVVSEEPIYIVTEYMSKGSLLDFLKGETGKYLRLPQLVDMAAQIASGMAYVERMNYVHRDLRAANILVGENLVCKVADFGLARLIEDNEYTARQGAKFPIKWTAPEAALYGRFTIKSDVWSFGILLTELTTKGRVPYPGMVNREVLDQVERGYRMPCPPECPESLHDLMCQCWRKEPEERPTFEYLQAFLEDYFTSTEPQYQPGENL
Procedure, shortened: (§2)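 Methods followed an earlier description. Activity is given as percent residual activity relative to control incubations with the inhibitor omitted. Values are means of duplicate determinations.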

[9] = target: Eukaryotic elongation factor 2 kinase (Homo sapiens) (UniProt O00418); assay: Percent residual activity, relative to control, of EF2K at 1 uM concentration of inhibitor in presence of 5 uM ATP; procedure, shortened: as §1
Eukaryotic elongation factor 2 kinase (Homo sapiens), sequence (O00418 whole entry): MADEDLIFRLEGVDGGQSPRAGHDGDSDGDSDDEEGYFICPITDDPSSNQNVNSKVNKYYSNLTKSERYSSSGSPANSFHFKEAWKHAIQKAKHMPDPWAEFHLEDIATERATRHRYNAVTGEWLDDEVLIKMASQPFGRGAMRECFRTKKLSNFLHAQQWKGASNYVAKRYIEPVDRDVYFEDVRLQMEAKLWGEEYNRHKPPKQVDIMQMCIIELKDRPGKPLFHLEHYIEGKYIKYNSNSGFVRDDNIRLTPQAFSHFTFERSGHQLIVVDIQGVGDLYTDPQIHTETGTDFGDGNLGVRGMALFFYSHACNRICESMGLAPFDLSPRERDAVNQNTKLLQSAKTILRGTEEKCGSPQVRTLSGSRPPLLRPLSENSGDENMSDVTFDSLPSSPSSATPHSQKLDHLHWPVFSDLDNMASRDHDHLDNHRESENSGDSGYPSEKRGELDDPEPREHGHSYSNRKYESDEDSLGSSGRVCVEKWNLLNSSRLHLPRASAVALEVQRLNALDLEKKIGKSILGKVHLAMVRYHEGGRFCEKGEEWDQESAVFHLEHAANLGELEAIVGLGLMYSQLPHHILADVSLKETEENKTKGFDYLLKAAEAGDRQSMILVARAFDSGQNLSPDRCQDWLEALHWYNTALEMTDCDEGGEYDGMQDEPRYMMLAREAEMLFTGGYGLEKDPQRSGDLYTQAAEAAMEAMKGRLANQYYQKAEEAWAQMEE

[10] = target: Dual specificity tyrosine-phosphorylation-regulated kinase 1A (Homo sapiens) (UniProt Q13627); assay: Percent residual activity, relative to control, of DYRK1a at 1 uM concentration of inhibitor in presence of 50 uM ATP; procedure, shortened: as §1
[11] = target: Serine/threonine-protein kinase PLK1 (Homo sapiens) (UniProt P53350); assay: Percent residual activity, relative to control, of PLK1 at 1 uM concentration of inhibitor in presence of 5 uM ATP; procedure, shortened: as §1
Serine/threonine-protein kinase PLK1 (Homo sapiens), sequence (P53350 whole entry): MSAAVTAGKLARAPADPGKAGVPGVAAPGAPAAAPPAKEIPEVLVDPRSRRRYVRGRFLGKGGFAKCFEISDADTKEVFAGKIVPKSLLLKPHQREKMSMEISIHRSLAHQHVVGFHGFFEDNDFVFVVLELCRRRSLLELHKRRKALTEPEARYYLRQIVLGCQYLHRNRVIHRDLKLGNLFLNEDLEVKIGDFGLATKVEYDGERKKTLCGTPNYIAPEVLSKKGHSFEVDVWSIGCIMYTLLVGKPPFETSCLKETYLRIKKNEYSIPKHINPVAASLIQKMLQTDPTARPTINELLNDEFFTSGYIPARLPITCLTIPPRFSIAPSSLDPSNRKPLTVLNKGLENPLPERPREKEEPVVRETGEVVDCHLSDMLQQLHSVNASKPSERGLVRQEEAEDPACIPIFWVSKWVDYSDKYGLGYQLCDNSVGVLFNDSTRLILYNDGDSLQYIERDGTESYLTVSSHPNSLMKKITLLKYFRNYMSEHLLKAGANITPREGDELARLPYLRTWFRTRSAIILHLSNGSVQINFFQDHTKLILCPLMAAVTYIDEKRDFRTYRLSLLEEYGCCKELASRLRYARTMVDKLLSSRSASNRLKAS

[12] = target: MAP kinase-activated protein kinase 3 (Homo sapiens) (UniProt Q16644); assay: Percent residual activity, relative to control, of MAPKAP-K3 at 1 uM concentration of inhibitor in presence of 20 uM ATP; procedure, shortened: as §1
[13] = target: Mitogen-activated protein kinase 14 (Homo sapiens) (UniProt Q16539); assay: Percent residual activity, relative to control, of SAPK2a/p38 at 1 uM concentration of inhibitor in presence of 50 uM ATP; procedure, shortened: as §1
[14] = target: Mitogen-activated protein kinase 15 (Homo sapiens) (UniProt Q8TD08); assay: Percent residual activity, relative to control, of ERK8 at 1 uM concentration of inhibitor in presence of 5 uM ATP; procedure, shortened: as §1
[15] = target: Lymphokine-activated killer T-cell-originated protein kinase (Homo sapiens) (UniProt Q96KB5); assay: Percent residual activity, relative to control, of PBK at 1uM concentration of inhibitor in presence of 50uM ATP; procedure, shortened: as §1
[16] = target: cAMP-dependent protein kinase catalytic subunit alpha (Homo sapiens, UniProt P17612); assay: Inhibitory potency towards human cAPK C alpha in the presence of 100 uM ATP and 30 uM TAMRA-kemptide
Procedure, shortened: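 cAPK catalytic subunit (about 1 nM) incubated at 30 °C with inhibitor at various concentrations in 50 mM Hepes pH 7.5, 10 mM Mg acetate, 0.2 mg/mL BSA, 30 µM TAMRA-kemptide; reaction started with 100 µM ATP. Stopped at fixed times by 20-fold dilution in 75 mM phosphoric acid, then normal-phase TLC with fluorescence imaging (532 nm excitation). IC50 determined.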

[17] = target: Mitogen-activated protein kinase 10 (Homo sapiens) (UniProt P53779); assay: Percent residual activity, relative to control, of JNK3 at 1uM concentration of inhibitor in presence of 50uM ATP; procedure, shortened: as §1
[18] = target: Cyclin-dependent kinase 2/cyclin A (Homo sapiens) (UniProt P24941+P20248+P78396); assay: Percent residual activity, relative to control, of CDK2 (with cyclin A) at 1 uM concentration of inhibitor in presence of 20 uM ATP; format: protein-complex assay; procedure, shortened: as §1
[19] = target: Serine/threonine-protein kinase Nek2 (Homo sapiens) (UniProt P51955); assay: Percent residual activity, relative to control, of NEK2a at 1 uM concentration of inhibitor in presence of 50 uM ATP; procedure, shortened: as §1
[20] = target: Tyrosine-protein kinase Lck (Homo sapiens) (UniProt P06239); assay: Percent residual activity, relative to control, of Lck at 1uM concentration of inhibitor in presence of 50uM ATP; procedure, shortened: as §1
Tyrosine-protein kinase Lck (Homo sapiens), sequence (P06239 2-509 limits assumed): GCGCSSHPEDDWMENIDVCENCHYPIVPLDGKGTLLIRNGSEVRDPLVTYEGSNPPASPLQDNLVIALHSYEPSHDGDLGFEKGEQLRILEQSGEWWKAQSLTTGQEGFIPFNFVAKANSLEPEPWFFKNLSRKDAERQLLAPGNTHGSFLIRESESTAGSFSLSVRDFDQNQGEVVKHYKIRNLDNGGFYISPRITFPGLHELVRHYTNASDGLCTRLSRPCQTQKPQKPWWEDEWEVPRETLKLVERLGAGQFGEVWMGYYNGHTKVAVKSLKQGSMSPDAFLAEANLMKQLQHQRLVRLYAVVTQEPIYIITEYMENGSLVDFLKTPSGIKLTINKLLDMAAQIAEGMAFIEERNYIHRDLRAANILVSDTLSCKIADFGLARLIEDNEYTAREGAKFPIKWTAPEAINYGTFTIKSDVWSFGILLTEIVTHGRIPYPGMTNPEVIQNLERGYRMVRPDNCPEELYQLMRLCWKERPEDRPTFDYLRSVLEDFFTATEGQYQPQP

[21] = target: Serine/threonine-protein kinase N2 (Homo sapiens) (UniProt Q16513); assay: Percent residual activity, relative to control, of PRK2 at 1 uM concentration of inhibitor in presence of 5 uM ATP; procedure, shortened: as §1
[22] = target: Myosin light chain kinase, smooth muscle (Homo sapiens) (UniProt Q15746); assay: Percent residual activity, relative to control, of smMLCK at 1uM concentration of inhibitor in presence of 50uM ATP; procedure, shortened: as §2
[23] = target: MAP kinase-activated protein kinase 2 (Homo sapiens) (UniProt P49137); assay: Percent residual activity, relative to control, of MAPKAP-K2 at 1 uM concentration of inhibitor in presence of 20 uM ATP; procedure, shortened: as §1
MAP kinase-activated protein kinase 2 (Homo sapiens), sequence (P49137 whole entry, looked up): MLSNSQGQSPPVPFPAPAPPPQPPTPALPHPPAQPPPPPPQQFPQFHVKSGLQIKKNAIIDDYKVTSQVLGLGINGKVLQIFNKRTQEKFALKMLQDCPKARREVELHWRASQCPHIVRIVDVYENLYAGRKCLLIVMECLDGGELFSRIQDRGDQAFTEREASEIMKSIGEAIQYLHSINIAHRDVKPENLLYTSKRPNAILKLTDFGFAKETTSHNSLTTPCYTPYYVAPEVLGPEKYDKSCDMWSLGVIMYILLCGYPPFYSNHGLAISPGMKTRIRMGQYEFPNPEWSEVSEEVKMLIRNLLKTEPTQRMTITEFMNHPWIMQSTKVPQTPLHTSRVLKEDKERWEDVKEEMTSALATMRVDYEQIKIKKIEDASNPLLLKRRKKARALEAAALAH

[24] = target: MAP/microtubule affinity-regulating kinase 3 (Homo sapiens) (UniProt P27448); assay: Percent residual activity, relative to control, of MARK3 at 1uM concentration of inhibitor in presence of 5uM ATP; procedure, shortened: as §1
MAP/microtubule affinity-regulating kinase 3 (Homo sapiens), sequence (P27448 whole entry, looked up): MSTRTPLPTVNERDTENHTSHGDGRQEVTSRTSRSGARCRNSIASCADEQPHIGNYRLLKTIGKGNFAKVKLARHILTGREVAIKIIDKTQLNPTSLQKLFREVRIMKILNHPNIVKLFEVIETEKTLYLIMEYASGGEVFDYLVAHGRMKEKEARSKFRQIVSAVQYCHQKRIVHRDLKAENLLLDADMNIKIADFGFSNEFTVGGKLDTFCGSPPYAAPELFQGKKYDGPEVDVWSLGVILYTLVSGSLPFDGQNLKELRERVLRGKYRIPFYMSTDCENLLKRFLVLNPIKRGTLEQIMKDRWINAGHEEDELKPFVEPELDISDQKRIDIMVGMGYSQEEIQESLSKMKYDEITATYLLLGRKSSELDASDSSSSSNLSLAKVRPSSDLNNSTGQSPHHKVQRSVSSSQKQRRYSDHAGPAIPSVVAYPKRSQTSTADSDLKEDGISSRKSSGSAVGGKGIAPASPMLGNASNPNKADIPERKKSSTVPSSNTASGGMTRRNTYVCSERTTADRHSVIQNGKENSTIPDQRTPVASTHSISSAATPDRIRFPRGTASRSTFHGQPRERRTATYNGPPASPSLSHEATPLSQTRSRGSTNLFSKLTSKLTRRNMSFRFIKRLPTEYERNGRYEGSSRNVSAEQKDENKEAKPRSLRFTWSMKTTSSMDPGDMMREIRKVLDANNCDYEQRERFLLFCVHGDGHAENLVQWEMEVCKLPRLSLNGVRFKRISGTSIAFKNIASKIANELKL

**Q.** What does the source list for `N=C(N)NCCC[C@@H](NC(=O)[C@@H](CCCNC(=N)N)NC(=O)[C@@H](CCCNC(=N)N)NC(=O)[C@@H](CCCNC(=N)N)NC(=O)[C@@H](CCCNC(=N)N)NC(=O)[C@@H](CCCNC(=N)N)NC(=O)CCCCCNC(=O)[C@H]1O[C@@H](n2cnc3c(N)ncnc32)[C@H](O)[C@@H]1O)C(N)=O`?
**A.** Activity [1]: 104%; Activity [2]: 16%; Activity [3]: 111%; Activity [4]: 89%; Activity [5]: 2%; Activity [6]: 54%; Activity [7]: 102%; Activity (Homo sapiens): 15%; Activity [8]: 84%; Activity [9]: 92%; Activity [10]: 72%; Activity [11]: 81%; Activity [12]: 67%; Activity [13]: 79%; Activity [14]: 50%; Activity [15]: 88%; IC50 [16]: 109 nM; Activity [17]: 91%; Activity [18]: 88%; Activity [19]: 82%; Activity [20]: 70%; Activity [21]: 2%; Activity [22]: 72%; Activity [23]: 85%; Activity [24]: 40%
